Results reported in ChEMBL document CHEMBL1136861, “Identification of a series of benzoxazoles as potent 5-HT6 ligands” (Bioorg Med Chem Lett, 2009).

Each compound was assayed against T1, 5-hydroxytryptamine receptor 6 (Homo sapiens, UniProt P50406) (assay: Displacement of [3H]LSD from human cloned 5HT6 receptor expressed in human HeLa cells).
Type: cell-based
How it was run: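 Human 5-HT6 receptor cloned and stably expressed in HeLa cells; competition binding with [3H]-LSD as radioligand; Ki values determined in triplicate.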

T1 sequence (P50406 whole entry): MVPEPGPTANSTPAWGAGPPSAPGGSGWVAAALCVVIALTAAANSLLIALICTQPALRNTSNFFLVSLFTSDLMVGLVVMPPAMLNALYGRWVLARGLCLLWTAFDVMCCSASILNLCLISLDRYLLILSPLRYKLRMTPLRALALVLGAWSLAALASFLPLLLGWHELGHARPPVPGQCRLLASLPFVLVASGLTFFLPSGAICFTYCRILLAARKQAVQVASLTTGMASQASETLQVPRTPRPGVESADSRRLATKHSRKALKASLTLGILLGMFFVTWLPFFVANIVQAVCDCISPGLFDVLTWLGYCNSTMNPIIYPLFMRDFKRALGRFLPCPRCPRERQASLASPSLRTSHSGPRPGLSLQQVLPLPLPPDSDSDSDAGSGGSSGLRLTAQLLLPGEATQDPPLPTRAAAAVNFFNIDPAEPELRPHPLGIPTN

Ki [nM] | SMILES
41 | O=S(=O)(c1ccccc1)c1cccc2oc(N3CCNCC3)nc12
127 | O=S(=O)(c1cccc2ccccc12)c1cccc2oc(N3CCN(CCCc4ccccc4)CC3)nc12
7.1 | O=S(=O)(c1cccc2ccccc12)c1cccc2nc(N3CCNCC3)oc12
9.7 | CN1CCN(c2nc3c(S(=O)(=O)c4cccc5ccccc45)cccc3o2)CC1
79 | O=S(=O)(c1cccc2ccccc12)c1cccc2oc(N3CCN(C4CCCC4)CC3)nc12

What follows are compounds tested against T1, 5-hydroxytryptamine receptor 6 (assay: Antagonist activity at human cloned 5HT6 receptor expressed in human HeLa cells assessed as blockage of 5-HT-stimulated cAMP formation after 10 mins by radioimmunoassay).
Type: functional, cell-based
How it was run: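 HeLa cells stably transfected with human 5-HT6 receptor; antagonism read as blockade of 5-HT-stimulated cAMP formation; IC50 and Imax values determined in triplicate.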

IC50 [nM] | Imax [%] | SMILES
117 | 92 | O=S(=O)(c1cc(Cl)ccc1Cl)c1cccc2oc(N3CCNCC3)nc12
77 | 96 | O=S(=O)(c1cccc2ccccc12)c1cccc2nc(N3CCNCC3)oc12
105 | 83 | CN1CCN(c2nc3c(S(=O)(=O)c4cccc5ccccc45)cccc3o2)CC1
248 | 89 | CCN1CCN(c2nc3c(S(=O)(=O)c4cccc5ccccc45)cccc3o2)CC1
100 | 92 | COc1cccc(S(=O)(=O)c2cccc3oc(N4CCNCC4)nc23)c1
120 | 96 | O=S(=O)(c1cccc(C(F)(F)F)c1)c1cccc2oc(N3CCNCC3)nc12
96 | 97 | O=S(=O)(c1cccc2ccccc12)c1cccc2oc(N3CCNCC3)nc12
